Results reported in ChEMBL document CHEMBL3862011, “Neuroprotective effects of benzyloxy substituted small molecule monoamine oxidase B inhibitors in Parkinson's disease” (Bioorg Med Chem, 2016).

What was measured:
[1] = Cytotoxicity against rat PC12 cells assessed as cell survival at 20 uM after 72 hrs by MTT assay relative to control; assay type: toxicity, PC-12; conditions: read-out: Survival
[2] = Cytotoxicity against rat PC12 cells assessed as cell survival at 100 uM after 24 hrs by MTT assay relative to control; assay type: toxicity, PC-12; conditions: read-out: Survival
[3] = Neuroprotective activity against 6-OHDA-induced toxicity in rat PC12 cells assessed as cell survival at 20 uM preincubated for 24 hrs followed by 6-OHDA addition measured after 24 hrs by MTT assay relative to control; assay type: functional; conditions: PC-12, read-out: Survival
Method in brief: (§1)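 PC12 cells seeded 5×10^3/well, after 24 h given compound at 20 μM for 24 h at 37 °C, then exposed to 6-OHDA (40 μM) or rotenone (1 μM) for 24 h. […] Mean ± SEM of three independent experiments.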

[4] = Neuroprotective activity against rotenone-induced toxicity in rat PC12 cells assessed as cell survival at 20 uM preincubated for 24 hrs followed by rotenone addition measured after 24 hrs by MTT assay relative to control; assay type: functional; conditions: PC-12, read-out: Survival; method in brief: as §1
in vitro = conditions: PAMPA
[5] = molecular target: T1, Amine oxidase [flavin-containing] A (Homo sapiens, UniProt P21397)
T1 sequence (P21397 whole entry): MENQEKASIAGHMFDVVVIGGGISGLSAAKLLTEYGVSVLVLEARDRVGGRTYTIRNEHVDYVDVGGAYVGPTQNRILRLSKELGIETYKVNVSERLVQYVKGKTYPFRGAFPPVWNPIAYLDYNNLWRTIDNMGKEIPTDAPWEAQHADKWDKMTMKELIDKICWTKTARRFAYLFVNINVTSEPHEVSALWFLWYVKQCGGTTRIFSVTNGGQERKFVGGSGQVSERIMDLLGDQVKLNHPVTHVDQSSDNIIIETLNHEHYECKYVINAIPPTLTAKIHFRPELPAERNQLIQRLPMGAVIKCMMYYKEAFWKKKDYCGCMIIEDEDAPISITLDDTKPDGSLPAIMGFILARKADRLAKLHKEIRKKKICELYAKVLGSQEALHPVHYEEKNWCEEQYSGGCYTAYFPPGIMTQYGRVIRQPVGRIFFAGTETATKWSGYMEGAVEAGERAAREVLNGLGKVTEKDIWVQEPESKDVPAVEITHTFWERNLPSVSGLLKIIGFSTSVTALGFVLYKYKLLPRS

[6] = molecular target: T1, Amine oxidase [flavin-containing] A; experiment: Inhibition of recombinant human MAO-A using kynuramine as substrate assessed as decrease in 4-hydroxyquinoline production incubated for 20 mins by fluorescence spectrophotometry

| SMILES | viability at 72 h, 20 µM [1] [%] | viability at 24 h, 100 µM [2] [%] | viability at 20 µM [3] [%] | viability at 20 µM [4] [%] | Papp at 16 h, 100 ug/ml (in vitro) [×10⁻⁶ cm/s] | IC50 [5] [µM] | IC50 [6] [µM] |
| --- | --- | --- | --- | --- | --- | --- | --- |
| CC(=O)c1cccc(OCc2ccc(Cl)cc2)c1 | 102 | 117 | 132 | 109 |  |  |  |
| C#CCN[C@@H]1CCc2ccccc21 [RASAGILINE] | 101 | 86.9 | 135 | 109 |  |  |  |
| CC(=O)c1ccc(OCc2ccc(Cl)cc2)cc1O | 126 | 109 | 144 | 105 | 12.7 | 25.3 |  |
| CC(=O)c1ccc(OCc2cccc(Cl)c2)cc1 | 116 | 118 | 123 | 95.8 |  | 88.4 |  |
| CC(=O)c1ccc(OCc2cccc(Cl)c2)cc1O | 112 | 110 | 134 | 93.3 |  | 48 | 17.7 |
| Cc1c(C)c2ccc(OCc3ccc(F)c(F)c3)cc2oc1=O | 102 | 106 | 138 | 117 |  |  |  |
| O=C1CCc2ccc(OCc3cccc(Cl)c3)cc2N1 | 97.2 | 76.1 | 121 | 110 |  | > 100 |  |
| Cc1c(C)c2ccc(OCc3ccc(Cl)cc3)cc2oc1=O | 104 | 106 | 114 | 119 |  |  |  |
| O=c1ccoc2cc(OCc3ccc(C(F)(F)F)cc3)ccc12 | 110 | 81.2 | 123 | 110 |  | 18.9 |  |
| O=c1ccoc2ccc(OCc3ccc(F)cc3)cc12 | 109 | 85.2 | 115 | 106 |  | 13.6 |  |
| O=C1CCCc2cc(OCc3ccc(Cl)cc3)ccc21 | 129 | 91.2 | 127 | 110 |  | 0.34 |  |
| O=C1CCCc2cc(OCc3ccc(F)cc3)ccc21 |  | 83.3 | 139 | 95.9 |  | 1.29 |  |
| CC(=O)c1ccc(OCc2ccc(F)cc2)cc1O | 109 | 101 | 144 | 98.3 | 13.5 | 43.4 | 3.7 |
| O=c1ccoc2cc(OCc3cccc(Cl)c3)ccc12 | 119 | 73.5 | 117 | 101 |  | 23.6 |  |
| CC(=O)c1ccc(OCc2ccc(F)cc2)cc1 | 123 | 105 | 116 | 88.6 |  | > 100 |  |
| CC(=O)c1ccc(OCc2cccc(Cl)c2)cc1F |  | 108 | 133 | 112 |  | > 100 |  |

| SMILES | viability at 72 h, 20 µM [1] [%] | viability at 24 h, 100 µM [2] [%] | viability at 20 µM [3] [%] | viability at 20 µM [4] [%] | Papp at 16 h, 100 ug/ml (in vitro) [×10⁻⁶ cm/s] | IC50 [5] [µM] | IC50 [6] [µM] |
| --- | --- | --- | --- | --- | --- | --- | --- |
| CC1(C)CC(=O)c2ccc(OCc3ccc(F)cc3)cc2O1 | 122 | 96.2 | 148 | 111 | 9.71 | > 100 |  |
| O=C1OCc2cc(OCc3ccc(C(F)(F)F)cc3)ccc21 | 87.2 |  | 125 | 111 |  | 9.24 |  |
| CC(=O)c1ccc(OCc2ccc(Cl)cc2)cc1F | 113 | 105 | 142 | 101 |  | 89 |  |
| CC(=O)c1ccc(OCc2cccc(F)c2)cc1O | 115 | 107 | 133 | 106 | 15.9 | > 100 | 50.7 |
| CC(=O)c1cccc(OCc2ccc(Br)cc2)c1 | 107 | 122 | 109 | 105 |  | 53.7 |  |
| Cc1c(C)c2ccc(OCc3cccc(F)c3)cc2oc1=O | 108 | 109 | 130 | 115 |  |  |  |
| O=c1ccoc2cc(OCc3ccc(F)cc3)ccc12 | 119 | 72.9 | 124 | 115 |  | 18.5 |  |
| O=C1CCc2ccc(OCc3cccc(Br)c3)cc2N1 | 108 | 80.2 | 112 | 134 | 8.89 | 49.2 |  |
| CC(=O)c1ccc(OCc2ccc(F)cc2)cc1F | 123 | 106 | 105 | 114 |  | > 100 |  |
| CC(=O)c1ccc(OCc2cccc(F)c2)cc1F | 119 | 118 | 116 | 109 |  | > 100 |  |
| O=C1OCc2cc(OCc3ccc(Cl)cc3)ccc21 | 85.7 | 86.7 | 137 | 113 |  | 3.61 |  |
| O=c1ccoc2ccc(OCc3ccc(Cl)cc3)cc12 | 108 | 85 | 122 | 115 |  | 4.52 |  |
| O=C1CCOc2cc(OCc3ccc(Cl)cc3)ccc21 | 115 | 98.6 | 143 | 111 |  |  |  |
| O=C1OCc2cc(OCc3ccc(F)cc3)ccc21 | 89.7 | 64.9 | 116 | 114 |  | 1.33 |  |
| CC1(C)CC(=O)c2ccc(OCc3ccc(Cl)cc3)cc2O1 | 109 | 110 | 143 | 108 |  | > 100 |  |
